Measured values pooled from the literature.
Protocols differ between the studies behind these lines.
Target: SRSF protein kinase 1 (SRPK1, Homo sapiens, UniProt Q96SB4)

c1cncc(-c2cccc(Nc3nccc(NC4CCCCC4)n3)c2)c1 — remaining binding (binding; competition with immobilised ligand; 10 µM): 30%
CN(C)C(=O)Cn1cc(-c2nc(C3(c4ccc(-c5cnc(N)nc5)cc4)CC3)no2)cn1 — remaining binding (cell-free assay; competition with immobilised ligand; 1 µM): 93%
Nc1ncc2c(n1)-c1c([nH]c3ccc(C#CC4CC4)cc13)CCCC2 — remaining binding (binding; competition with immobilised ligand; 1 µM): 87%
CN(C)C(=O)Cn1cc(-c2nc([C@@](C)(c3ccc(-c4cnc(N)nc4)cc3)C3CC3)no2)cn1 — remaining binding (cell-free assay; competition with immobilised ligand; 1 µM): 100%
N[C@@H]1CCN(c2nccc(-c3cnn4ncccc34)n2)C1 — remaining binding (binding; 1 µM): 92%
C[C@@H](c1ccc(-n2cnc3c(N)ncnc32)cc1)N1CCc2nn(C)c(Cc3ccccc3)c2C1=O — remaining binding (binding; competition with immobilised ligand; 0.1 µM): 100%
O=C(O)[C@H]1[C@H](Cn2nnc3ccccc3c2=O)CC[C@@H]1C(=O)c1ccc(OCCC2CCOCC2)cc1 — remaining binding (cell-free assay; competition with immobilised ligand; 1 µM): 79%
COc1ccnn2ncc(-c3ccnc(N(C)C)n3)c12 — remaining binding (binding; 1 µM): 85%
O=C(NCC1CCOCC1)c1n[nH]cc1NC(=O)c1c(F)cccc1F — remaining binding (binding; competition with immobilised ligand; 1 µM): 68%
O=C(c1ccc(Nc2ncc(Cl)c(-c3ccc(Cl)s3)n2)cc1)N1CCC(N2CCCC2)CC1 — remaining binding (binding; competition with immobilised ligand; 1 µM): 93%
CC1CCCN1c1nccc(-c2cnn3ncccc23)n1 (stereo not drawn) — remaining binding (binding; 1 µM): 94%
Nc1cnc(N2CCc3cc(S(=O)(=O)Nc4c(F)cc(Cl)cc4F)cc(N4CCCC4=O)c32)nc1 — remaining binding (cell-free assay; competition with immobilised ligand; 1 µM): 81%
COc1cnc(Nc2cccc(S(N)(=O)=O)c2)nc1N1CCN(c2ccccc2)CC1 — remaining binding (binding; competition with immobilised ligand; 1 µM): 65%
COc1ncc2cc3ccccc3nc2c1C#N — remaining binding (cell-free assay; competition with immobilised ligand; 5 µM): 96%
COCCOc1nc(-c2ccc(Cl)nc2)nc2c1CN(C(=O)c1ncn3ccccc13)CC2 — remaining binding (cell-free assay; competition with immobilised ligand; 0.1 µM): 86%
CN(C)c1ncc(F)c(-c2cnn3ncccc23)n1 — remaining binding (binding; 1 µM): 95%
O=C(NCCCN1CCOCC1)c1ccc(Nc2ncc(Cl)c(-c3ccc(Cl)s3)n2)cc1 — remaining binding (binding; competition with immobilised ligand; 1 µM): 97%
Cc1cnn2ncc(-c3ccnc(N(C)C)n3)c2c1 — remaining binding (binding; 1 µM): 100%
O=C(c1ccc(Nc2nccc(-c3cc4ccccc4s3)n2)cc1)N1CCC(N2CCCC2)CC1 — remaining binding (binding; competition with immobilised ligand; 1 µM): 86%
O=C(O)c1cc(-c2ccc(C3CCNCC3)cc2)c2ccc(-c3ccc(C(F)(F)F)cc3)cc2c1 — remaining binding (cell-free assay; competition with immobilised ligand; 1 µM): 86%
CN(CCCC(F)(F)F)c1nccc(-c2cnn3ncccc23)n1 — remaining binding (binding; 1 µM): 100%
